Measured values from different studies.
Protocols differ between the studies behind these lines.
Target: Peripheral plasma membrane protein CASK (CASK, Homo sapiens, UniProt O14936)
One construct used (O14936 1-926): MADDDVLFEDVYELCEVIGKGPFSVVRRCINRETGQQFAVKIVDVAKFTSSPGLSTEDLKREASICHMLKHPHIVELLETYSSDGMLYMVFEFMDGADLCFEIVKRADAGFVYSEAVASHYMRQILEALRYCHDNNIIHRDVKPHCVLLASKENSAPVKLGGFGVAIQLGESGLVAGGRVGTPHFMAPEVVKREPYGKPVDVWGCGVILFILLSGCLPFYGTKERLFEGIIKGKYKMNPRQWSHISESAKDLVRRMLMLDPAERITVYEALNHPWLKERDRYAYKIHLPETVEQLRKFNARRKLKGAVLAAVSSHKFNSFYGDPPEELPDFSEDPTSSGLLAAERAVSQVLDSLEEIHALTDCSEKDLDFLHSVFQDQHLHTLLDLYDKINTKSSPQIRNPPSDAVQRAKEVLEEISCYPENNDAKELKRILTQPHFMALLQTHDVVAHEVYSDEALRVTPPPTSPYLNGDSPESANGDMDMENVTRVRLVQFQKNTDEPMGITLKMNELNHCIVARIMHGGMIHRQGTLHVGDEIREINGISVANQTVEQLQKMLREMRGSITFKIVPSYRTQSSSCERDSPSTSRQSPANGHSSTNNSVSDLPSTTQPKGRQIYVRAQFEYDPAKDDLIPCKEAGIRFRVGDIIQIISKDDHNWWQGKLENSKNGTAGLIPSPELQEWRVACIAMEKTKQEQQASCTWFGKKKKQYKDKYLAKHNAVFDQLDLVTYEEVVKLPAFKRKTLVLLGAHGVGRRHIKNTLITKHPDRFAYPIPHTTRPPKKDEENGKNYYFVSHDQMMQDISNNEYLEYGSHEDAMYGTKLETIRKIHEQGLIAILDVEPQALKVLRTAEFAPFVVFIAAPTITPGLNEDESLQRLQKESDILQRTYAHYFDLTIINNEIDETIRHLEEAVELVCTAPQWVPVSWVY

O=C(c1ccc(Nc2ncc(Cl)c(-c3ccc(Cl)s3)n2)cc1)N1CCC(N2CCCC2)CC1 — remaining binding (binding, competition with immobilised ligand; 1 µM): 87%
FC(F)(F)c1ccc2c(c1)nc(-c1cccnc1)n2C1CC1 — remaining binding (cell-free assay, competition with immobilised ligand; 1 µM): 100%
c1cncc(-c2cccc(Nc3nccc(NC4CCCCC4)n3)c2)c1 — remaining binding (binding, competition with immobilised ligand; 10 µM): 76%
COc1cnc(Nc2cccc(S(N)(=O)=O)c2)nc1N1CCN(c2ccccc2)C(=O)C1 — remaining binding (binding, competition with immobilised ligand; 1 µM): 79%
Cc1c(NC(=O)c2cc(C(N)=O)nc3cc(F)ccc23)c(C(F)(F)F)nn1Cc1ccc(C#N)cc1 — remaining binding (cell-free assay, competition with immobilised ligand; 1 µM): 71%
N[C@@H]1CCN(c2nccc(-c3cnn4ncccc34)n2)C1 — remaining binding (binding; 1 µM): 100%
N#CC1(c2ccccn2)CCN(Cc2cc(C(=O)N3CCCC3)c(=O)n3ccccc23)CC1 — remaining binding (cell-free assay, competition with immobilised ligand; 1 µM): 100%
CN(C)c1nccc(-c2cnn3ncccc23)n1 — remaining binding (binding, competition with immobilised ligand; 1 µM): 90%
CCC(=N\O)/C(C)=C/c1ccc(F)cc1 — remaining binding (cell-free assay, competition with immobilised ligand; 1 µM): 70%
C[C@@H]1CCN(c2nccc(-c3cnn4ncccc34)n2)C1 — remaining binding (binding; 1 µM): 84%
O=C(NCCCN1CCOCC1)c1ccc(Nc2nccc(-c3cc4ccccc4s3)n2)cc1 — remaining binding (binding, competition with immobilised ligand; 1 µM): 100%
c1cnn2ncc(-c3ccnc(N4CCC45COC5)n3)c2c1 — remaining binding (binding; 1 µM): 81%
Cn1nc(C(F)(F)F)cc1-c1cnc(N2CCc3cc(S(=O)(=O)Nc4c(F)cc(Cl)cc4F)cc(N4CCCC4=O)c32)nc1 — remaining binding (cell-free assay, competition with immobilised ligand; 1 µM): 77%
O=C(c1ccc(Nc2ncc(Cl)c(-c3cc4ccccc4s3)n2)cc1)N1CCC(N2CCCC2)CC1 — remaining binding (binding, competition with immobilised ligand; 1 µM): 74%
COc1ccnn2ncc(-c3ccnc(N(C)C)n3)c12 — remaining binding (binding; 1 µM): 96%
CSc1cccnc1N1CCN(Cc2nc3ccccc3[nH]2)CC1 — remaining binding (cell-free assay, competition with immobilised ligand; 1 µM): 100%
Nc1ncc2c(n1)-c1c([nH]c3ccc(C#CC4CC4)cc13)CCCC2 — remaining binding (binding, competition with immobilised ligand; 1 µM): 88%
COc1ncc2cc3ccccc3nc2c1C#N — remaining binding (cell-free assay, competition with immobilised ligand; 5 µM): 99%
CCN1CCN(Cc2ccc(C(=O)Nc3ccc(C)c(Oc4ccc5c(c4)CC(=O)N5)c3)cc2C(F)(F)F)CC1 — remaining binding (binding, competition with immobilised ligand; 1 µM): 100%
CN(CCCC(F)(F)F)c1nccc(-c2cnn3ncccc23)n1 — remaining binding (binding; 1 µM): 100%
O=C(Nc1c[nH]nc1C(=O)NC1CCNCC1)c1cc(F)cc(F)c1 — remaining binding (binding, competition with immobilised ligand; 1 µM): 66%
